Assay results as given in ChEMBL document CHEMBL1122782, “Bulky amine analogues of ketoprofen: potent antiinflammatory agents” (J Med Chem, 1984).

Legend:
Rattus norvegicus [1] = assay: The mean increase in paw volume was compared between drug treated groups and placebo to calculate the percent inhibition in rats at 0.02 mmol/kg by carrageenan Edema Assay; 20-29; type: functional
Rattus norvegicus [2] = assay: The mean increase in paw volume was compared between drug treated groups and placebo to calculate the percent inhibition in rats at 0.02 mmol/kg by carrageenan Edema Assay; 0-19; type: functional
Rattus norvegicus [3] = assay: Antiinflammatory efficacy is measured by the percent inhibition of paw volume during the 3 week adjuvant arthritis test at 0.08 mM/kg (33.7 mg); type: functional
In short: (§1)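 Male Sprague-Dawley rats (200–230 g) were used in groups of eight. Each received 0.1 mL of 0.6% M. butyricum in heavy mineral oil into the plantar tissue of one hind paw. Daily oral gavage in 1% gum tragacanth or corn oil-water emulsion began on the injection day and ran 21 days. Total hind paw volume was measured by mercury displacement, and inhibition was taken versus vehicle-treated adjuvant controls.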

Rattus norvegicus [4] = assay: Antiinflammatory efficacy is measured by the percent inhibition of paw volume during the 3 week adjuvant arthritis test at 0.005 mM/kg (2.11 mg); type: functional; in short: as §1
Rattus norvegicus [5] = assay: Ulcerogenicity was measured in intestine during the 3 week adjuvant arthritis test, no of animals with ulcers out of animals tested at 0.16 mM/kg (67.4 mg) was reported; toxic; type: functional, organism-based
In short: (§2)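 Male Sprague-Dawley rats (200–230 g) were injected in the plantar tissue of one hind paw with 0.1 mL of 0.6% M. butyricum suspension in heavy mineral oil. Daily oral gavage began on the day of adjuvant injection and ran for the 21 days, with drug suspended in 1% gum tragacanth or a corn oil-water emulsion. At the end the rats were sacrificed and the small intestine and stomach were examined for ulcers. Results are given as animals with ulcers/animals tested.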

Rattus norvegicus [6] = assay: Antiinflammatory efficacy is measured by the percent inhibition of paw volume during the 3 week adjuvant arthritis test at 0.02 mM/kg (8.43 mg); type: functional; in short: as §1
Rattus norvegicus [7] = assay: Antiinflammatory efficacy is measured by the weight gain in rats during the 3 week adjuvant arthritis test at 0.02 mM/kg (8.43 mg); type: functional
In short: (§3)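 Rats were adjuvant-injected (M. butyricum in mineral oil, one hind paw) or given a mineral-oil placebo. They were dosed by gavage daily for 21 days from the injection day, with vehicle only for both control groups, then weighed at the end. Weight gain % = (treated − adjuvant control)/(negative control − adjuvant control) × 100.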

Rattus norvegicus [8] = assay: Ulcerogenicity was measured in intestine during the 3 week adjuvant arthritis test, no of animals with ulcers out of 8 animals tested at 0.08 mM/kg (33.7 mg) was reported; type: functional
In short: (§4)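 In the 21-day adjuvant arthritis model, male Sprague-Dawley rats (200–230 g) received an M. butyricum mineral-oil suspension into one hind paw. They were dosed daily by gavage from the day of injection. At the end of the study the rats were killed, and the small intestines were examined for ulcers. Results are given as the number of ulcerated animals over the number tested.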

Rattus norvegicus [9] = organism: Rattus norvegicus; assay: Compound was evaluated for highest non-ulcerogenic dose (less than 50% ulcer incidence); type: functional; details: read-out: ED50
In short: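 Taken from the 21-day adjuvant arthritis test in male Sprague-Dawley rats dosed orally each day from the day of adjuvant injection. Small intestines and stomachs were examined for ulceration at the end. The value is the highest dose giving less than 50% ulcer incidence.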

Rattus norvegicus [10] = assay: Antiinflammatory efficacy is measured by the weight gain in rats during the 3 week adjuvant arthritis test at 0.08 mM/kg (33.7 mg); type: functional; in short: as §3
Rattus norvegicus [11] = assay: Ulcerogenicity was measured in stomach during the 3 week adjuvant arthritis test, no of animals with ulcers out of 4 animals tested at 0.02 mM/kg (8.43 mg) was reported; type: functional; in short: as §2
Rattus norvegicus [12] = assay: Ulcerogenicity was measured in stomach during the 3 week adjuvant arthritis test, no of animals with ulcers out of 8 animals tested at 0.08 mM/kg (33.7 mg) was reported; type: functional; in short: as §2
Rattus norvegicus [13] = assay: The percent inhibition was calculated from the average differences in hind paw volume between the adjuvant injected controls and the adjuvant-injected medicated rats at 0.08 mmol/kg; 80-89; type: functional
Rattus norvegicus [14] = assay: The mean increase in paw volume was compared between drug treated groups and placebo to calculate the percent inhibition in rats at 0.02 mmol/kg by carrageenan Edema Assay; 30-39; type: functional; details: Rattus norvegicus
Rattus norvegicus [15] = assay: Ulcerogenicity was measured in intestine during the 3 week adjuvant arthritis test, no of animals with ulcers out of 4 animals tested at 0.02 mM/kg (8.43 mg) was reported; type: functional; in short: as §4
Rattus norvegicus [16] = assay: Antiinflammatory efficacy is measured by the weight gain in rats during the 3 week adjuvant arthritis test at 0.005 mM/kg (2.11 mg); type: functional; in short: as §3
Rattus norvegicus [17] = assay: The percent inhibition was calculated from the average differences in hind paw volume between the adjuvant injected controls and the adjuvant-injected medicated rats at 0.08 mmol/kg; 90-99; type: functional
Rattus norvegicus [18] = assay: The mean increase in paw volume was compared between drug treated groups and placebo to calculate the percent inhibition in rats at 0.08 mmol/kg by carrageenan Edema Assay; 40-49; type: functional
Rattus norvegicus [19] = assay: The percent inhibition was calculated from the average differences in hind paw volume between the adjuvant injected controls and the adjuvant-injected medicated rats at 0.08 mmol/kg; 70-79; type: functional
Rattus norvegicus [20] = assay: The mean increase in paw volume was compared between drug treated groups and placebo to calculate the percent inhibition in rats at 0.08 mmol/kg by carrageenan Edema Assay; 30-39; type: functional
Rattus norvegicus [21] = assay: The percent inhibition was calculated from the average differences in hind paw volume between the adjuvant injected controls and the adjuvant-injected medicated rats at 0.08 mmol/kg; 60-69; type: functional; details: Rattus norvegicus
Rattus norvegicus [22] = assay: The percent inhibition was calculated from the average differences in hind paw volume between the adjuvant injected controls and the adjuvant-injected medicated rats at 0.08 mmol/kg; 40-49; type: functional

Cc1ccccc1C(=O)c1cccc(C(C)CN2CCCCC2CC2CCCCC2)c1 (configuration not stated)
inhibition in vivo at 20 µmol/kg (Rattus norvegicus [1]): 20%

CC(CN1CCCCC1CC1CCCCC1)c1cccc(C(C)(O)c2ccccc2)c1 (configuration not stated)
inhibition in vivo at 20 µmol/kg (Rattus norvegicus [2]): 0%

O/N=C(/c1ccccc1)c1cccc(CCN2CCOCC2)c1
inhibition in vivo at 20 µmol/kg (Rattus norvegicus [2]): 0%

Cc1ccc(C(O)c2cccc(C(C)CN3CCCCC3CC3CCCCC3)c2)cc1 (configuration not stated)
inhibition in vivo at 20 µmol/kg (Rattus norvegicus [2]): 0%

CC(CN1CCCCC1CC1CCCCC1)c1cccc(C(=O)c2ccc(Cl)c(Cl)c2)c1 (configuration not stated)
inhibition in vivo at 20 µmol/kg (Rattus norvegicus [2]): 0%

CC(CN1CCCCC1CC1CCCCC1)c1cccc(C(=O)c2ccc(F)cc2)c1 (configuration not stated)
Inhibition (Rattus norvegicus [3]): 85% | Inhibition (Rattus norvegicus [4]): 61% | Ulcerogenic index (Rattus norvegicus [5]): Toxic | Inhibition (Rattus norvegicus [6]): 55% | Weight gain (Rattus norvegicus [7]): 31% | Ulcerogenic index (Rattus norvegicus [8]): 3 | highest non-ulcerogenic dose (Rattus norvegicus [9]): 3 µmol/kg | Weight gain (Rattus norvegicus [10]): 81% | Ulcerogenic index (Rattus norvegicus [11]): 0 | Ulcerogenic index (Rattus norvegicus [12]): 1 | inhibition in vivo at 80 µmol/kg (Rattus norvegicus [13]): 80% | inhibition in vivo at 20 µmol/kg (Rattus norvegicus [14]): 30% | Ulcerogenic index (Rattus norvegicus [15]): 1 | Weight gain (Rattus norvegicus [16]): 50%

CC(CN1CCCCC1CC1CCCCC1)c1cccc(C(N)c2ccccc2)c1 (configuration not stated)
inhibition in vivo at 80 µmol/kg (Rattus norvegicus [17]): 90% | inhibition in vivo at 20 µmol/kg (Rattus norvegicus [14]): 30%

CC(CN1CCCC1CC1CCCCC1)c1cccc(C(=O)c2ccccc2)c1 (configuration not stated)
inhibition in vivo at 80 µmol/kg (Rattus norvegicus [18]): 40% | inhibition in vivo at 80 µmol/kg (Rattus norvegicus [19]): 70%

CC(CN1CCCCC1CCCC1CCCCC1)c1cccc(C(=O)c2ccccc2)c1 (configuration not stated)
inhibition in vivo at 80 µmol/kg (Rattus norvegicus [20]): 30%

Cc1cccc(C(=O)c2cccc(C(C)CN3CCCCC3CC3CCCCC3)c2)c1 (configuration not stated)
inhibition in vivo at 20 µmol/kg (Rattus norvegicus [2]): 0%

CC(CN1CCCCC1CC1CCCCC1)c1cccc(C(O)c2cccc(Cl)c2)c1 (configuration not stated)
inhibition in vivo at 20 µmol/kg (Rattus norvegicus [2]): 0%

COc1ccc(C(=O)c2cccc(C(C)CN3CCCCC3CC3CCCCC3)c2)cc1 (configuration not stated)
inhibition in vivo at 80 µmol/kg (Rattus norvegicus [21]): 60% | inhibition in vivo at 20 µmol/kg (Rattus norvegicus [1]): 20%

CC(CN1CCCCC1CCCC1CCCCC1)c1cccc(C(O)c2ccccc2)c1 (configuration not stated)
inhibition in vivo at 20 µmol/kg (Rattus norvegicus [14]): 30%

CN(C)CCCNCCc1cccc(C(=O)c2ccccc2)c1
inhibition in vivo at 80 µmol/kg (Rattus norvegicus [22]): 40% | inhibition in vivo at 80 µmol/kg (Rattus norvegicus [20]): 30%

Cc1ccc(C(=O)c2cccc(C(C)CN3CCCCC3CC3CCCCC3)c2)cc1 (configuration not stated)
inhibition in vivo at 20 µmol/kg (Rattus norvegicus [2]): 0%
